From ChEMBL document CHEMBL1153564 (Antimicrob Agents Chemother, 2008)
Converted amounts (≈) assume the structure as drawn. The source made the active and inactive calls. The rule behind the calls is not given here. Starred links: 1 amine or outer side, 2 acyl side, 3 side chain; linkers in the order of their positions; H or OH if unused. Positions of bridges follow the written chain, without caps; N, C: chain ends. Non-standard residues stand in square brackets, D forms with d. Residues, ends and D or L forms follow the SMILES beside them. *: point of attachment. pTerphenylCO(4''-OnC5H11) = CCCCCOc1ccc(-c2ccc(-c3ccc(C(=O)*)cc3)cc2)cc1; Orn(4R-OH,5R-OH) = O=C([C@H](C[C@@H](O)[C@@H](O)N[*:3])N[*:1])[*:2]; hTyr(3S-OH,4S-OH) = N[C@H](C(=O)O)[C@H](O)[C@@H](O)c1ccc(O)cc1; Pro(3S-OH,4S-Me) = C[C@H]1CN[C@H](C(=O)O)[C@H]1O; Hyp = O=C(O)[C@@H]1C[C@@H](O)CN1

How the values were obtained:
[1] = tested on: Candida albicans; assay: Antifungal activity against Candida albicans K-1 infected in neutropenic ICR/Swiss mouse candidiasis model assessed as fungal count per kidney administered 2 hrs postinfection measured up to 48 hrs; assay type: functional
Method in brief: (§1)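 Untreated neutropenic mice infected via the tail vein (inoculum about 6.1 log10 CFU/ml, 0.1 ml). Growth is the rise in kidney CFU over 48 h. Kidneys were homogenised, serially diluted 1:10 and plated on SDA for 24 h at 35°C. Mean of three mice.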

[2] = tested on: Nakaseomyces glabratus; assay: Antifungal activity against Candida glabrata 33609 infected in neutropenic ICR/Swiss mouse candidiasis model assessed as dose required for 1-log10 reduction in […] per kidney administered intraperitoneally every 24 hrs up to 4 days measured per 24 hrs; assay type: functional
Method in brief: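 Neutropenic mice (cyclophosphamide sc on days −4, −1 and +2) were infected iv 2 h before therapy. Five total doses from 0.078 to 20 mg/kg/24 h were given ip q24h for 4 days, three mice per regimen. Kidney CFU were measured at the end of therapy. Static and 1-log-kill doses were derived from a Hill sigmoid dose-effect fit.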

[3] = tested on: Serum; assay: Fraction unbound in Candida glabrata 5376-infected neutropenic ICR/Swiss mouse serum at 5 mg/kg, ip administered 2 hrs postinfection as single dose; assay type: ADME, organism-based; parameters: dose 5 mg/kg, route intraperitoneal; conditions: in vivo
[4] = tested on: Nakaseomyces glabratus; assay: Antifungal activity against Candida glabrata 32930 infected in neutropenic ICR/Swiss mouse candidiasis model assessed as dose required to maintain […] of 1.83 +/- 0.54 log10CFU per kidney administered intraperitoneally every 24 hrs up to 4 days measured per 24 hrs; assay type: functional
[5] = tested on: Mus musculus; assay: Cmax in serum of neutropenic ICR/Swiss mouse candidiasis model at 5 mg/kg, ip up to 4 hrs by reverse-phase high-pressure liquid chromatography; assay type: ADME, organism-based; parameters: dose 5 mg/kg, route intraperitoneal; conditions: in vivo
Method in brief: (§2)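 Infected neutropenic ICR/Swiss mice given single ip doses (5, 20 or 80 mg/kg; 0.2 ml); serum from three isoflurane-anaesthetised mice at 1, 4, 8, 12, 24 and 48 h, stored at −80°C, assayed by reverse-phase HPLC with fluorescence detection, loratadine internal standard, linear 10–50,000 ng/ml. Noncompartmental analysis; half-life by nonlinear least squares.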

[6] = tested on: Candida albicans; assay: Antifungal activity against Candida albicans K-1 infected in neutropenic ICR/Swiss mouse candidiasis model assessed as dose required for 1-log10 reduction in […] per kidney administered intraperitoneally every 48 hrs up to 4 days measured per 96 hrs; assay type: functional
Method in brief: (§3)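 Neutropenic mice were infected iv with C. albicans K-1 2 h before therapy. Total doses of 1.25, 5, 20, 80 and 320 mg/kg/96 h were split into 1, 2, 4 or 6 ip doses (q96h, q48h, q24h, q16h), three mice per regimen. Effect is the log10 CFU/kidney relative to untreated controls at 96 h. Static and 1-log doses were taken from a Hill model fit.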

[7] = tested on: Candida albicans; assay: Antifungal activity against Candida albicans K-1 infected in neutropenic ICR/Swiss mouse candidiasis model assessed as dose required to maintain […] of 3.90 +/- 0.15 log10CFU per kidney administered intraperitoneally every 24 hrs up to 4 days measured per 96 hrs; assay type: functional; method in brief: as §3
[8] = tested on: Nakaseomyces glabratus; assay: Antifungal activity against Candida glabrata 33616 assessed as partial growth inhibition after 24 hrs by CLSI end point method; assay type: functional; conditions: Nakaseomyces glabratus, 33616, 24 h
Method in brief: (§4)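 Two end points were read against the drug-free control well: partial growth inhibition (the CLSI end point) and complete inhibition. Run in duplicate on four separate occasions; the value is the mean. Drug stock was made in DMSO and diluted in 0.9% NaCl.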

[9] = tested on: Nakaseomyces glabratus; assay: Antifungal activity against Candida glabrata 5376 infected in neutropenic ICR/Swiss mouse candidiasis model assessed as reduction of […] in kidney at 20 mg/kg, ip administered 2 hrs postinfection as single dose measured within 1 to 4 hrs post dosing by time-kill assay; assay type: functional, organism-based; parameters: dose 20 mg/kg
Method in brief: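 Neutropenic mice were infected i.v. and 2 h later given a single i.p. dose (1.25, 5 or 20 mg/kg). Groups of three treated and three control mice were killed at intervals over 96 h, and kidney CFU were counted on SDA (limit 100 CFU/ml). The post-antifungal effect is t − c: the time for a 1 log10 CFU/kidney increase once serum levels fall below the MIC in treated mice, minus the same time in controls.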

[10] = tested on: Nakaseomyces glabratus; assay: Antifungal activity against Candida glabrata 5376 infected in neutropenic ICR/Swiss mouse candidiasis model assessed as dose required to maintain […] of 3.71 +/- 0.21 log10CFU per kidney administered intraperitoneally every 16 hrs up to 4 days measured per 96 hrs
[11] = tested on: Candida albicans; assay: Antifungal activity against Candida albicans K-1 infected in neutropenic ICR/Swiss mouse candidiasis model assessed as suppression of fungal regrowth at 5 mg/kg, ip administered 2 hrs postinfection as single dose by time-kill assay; assay type: functional, organism-based; parameters: dose 5 mg/kg
Method in brief: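 Single ip dose (20, 5 or 1.25 mg/kg) given 2 h after iv infection of neutropenic mice with K-1. Three treated and three control mice were sampled at intervals over 96 h for kidney CFU. PAFE is the time for treated burden to rise 1 log10 after serum levels fall below MIC, minus the same time in controls. Free drug was taken as 1%.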

[12] = tested on: Nakaseomyces glabratus; assay: Antifungal activity against Candida glabrata 513 infected in neutropenic ICR/Swiss mouse candidiasis model assessed as fungal count per kidney administered 2 hrs postinfection measured up to 48 hrs; assay type: functional
Method in brief: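 Female ICR/Swiss mice (23–27 g) made neutropenic with cyclophosphamide s.c. (150 mg/kg day −4, 100 mg/kg day −1, 100 mg/kg day +2). Infected by tail vein with 0.1 ml inoculum (~6.1 log10 CFU/ml). Kidneys of untreated mice were homogenised and plated on SDA for 24 h at 35°C. Growth over 48 h is given as log10 CFU/kidney.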

[13] = tested on: Candida albicans; assay: Antifungal activity against Candida albicans 580 assessed as complete growth inhibition after 24 hrs by CLSI end point method; assay type: functional; conditions: Candida albicans, 580, 24 h
Method in brief: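 CLSI M27-A2 broth dilution. Two end points read against the drug-free control well: partial inhibition (CLSI end point) and complete inhibition. Run in duplicate on four separate occasions; value is the mean. Drug stock in DMSO, diluted in 0.9% NaCl.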

[14] = tested on: Candida albicans; assay: Antifungal activity against Candida albicans 580 infected in neutropenic ICR/Swiss mouse candidiasis model assessed as fungal count per kidney administered 2 hrs postinfection measured up to 48 hrs; assay type: functional; method in brief: as §1
[15] = tested on: Candida albicans; assay: Antifungal activity against Candida albicans K-1 infected in neutropenic ICR/Swiss mouse candidiasis model assessed as prolongation of fungal growth suppression at 1.25 mg/kg, ip administered 2 hrs postinfection as single dose by time-kill assay; assay type: functional; conditions: route intraperitoneal
Method in brief: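 Single ip dose of 1.25, 5 or 20 mg/kg given 2 h after iv infection of neutropenic mice. Groups of 3 treated and 3 control mice sampled at 1–24 h intervals over 96 h. Kidney homogenates plated on SDA, 24 h at 35°C. PAFE = time for treated burden to rise 1 log10 CFU/kidney after serum level fell below MIC, minus the same time in controls.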

[16] = tested on: Nakaseomyces glabratus; assay: Antifungal activity against Candida glabrata 5376 assessed as partial growth inhibition after 24 hrs by CLSI end point method; assay type: functional; conditions: Nakaseomyces glabratus, 5376, 24 h; method in brief: as §4
[17] = tested on: Nakaseomyces glabratus; assay: Antifungal activity against Candida glabrata 570 assessed as partial growth inhibition after 24 hrs by CLSI end point method; assay type: functional; conditions: Nakaseomyces glabratus, 570, 24 h; method in brief: as §4
[18] = Elimination half life in serum of neutropenic ICR/Swiss mouse candidiasis model at 80 mg/kg, ip by reverse-phase high-pressure liquid chromatography; assay type: ADME, organism-based; parameters: dose 80 mg/kg, route intraperitoneal; conditions: read-out: beta t1/2 (converted); method in brief: as §2

CCCCCOc1ccc(-c2ccc(-c3ccc(C(=O)N[C@H]4C[C@@H](O)[C@@H](O)NC(=O)[C@@H]5[C@@H](O)[C@@H](C)CN5C(=O)[C@H]([C@@H](C)O)NC(=O)[C@H]([C@H](O)[C@@H](O)c5ccc(O)cc5)NC(=O)[C@@H]5C[C@@H](O)CN5C(=O)[C@H]([C@@H](C)O)NC4=O)cc3)cc2)cc1 [ANIDULAFUNGIN] ({pTerphenylCO(4''-OnC5H11)}-[Orn(4R-OH,5R-OH)]T[Hyp][hTyr(3S-OH,4S-OH)]T[Pro(3S-OH,4S-Me)]; lactam 1-C)
log10cfu [1]: 4 | Activity [2]: 4.21 mg/kg | Fu [3]: 1% | Activity [4]: 1.58 mg/kg | Cmax [5]: 4300 ng/mL | Activity [6]: 9.19 mg/kg | Activity [7]: 5 mg/kg | MIC [8]: 1 µg/mL (≈ 0.877 µM) | Activity [9]: Active | Activity [10]: 30 mg/kg | Activity [11]: Active | log10cfu [12]: 2.43 | MIC [13]: 0.03 µg/mL (≈ 0.0263 µM) | log10cfu [14]: 3.4 | Activity [15]: 56 h | MIC [16]: 0.03 µg/mL (≈ 0.0263 µM) | MIC [17]: 0.03 µg/mL (≈ 0.0263 µM) | half-life [18]: 24 h
